Experimental data from ChEMBL document CHEMBL5329160, “Design, synthesis, and mechanistic study of 2-piperazineone-bearing peptidomimetics as novel HIV capsid modulators” (RSC Med Chem, 2023).

Legend:
[1] = Cytotoxicity against human MT4 cells assessed as reduction in cell viability after 5 days by MTT assay; assay type: toxicity, cell-based; settings: time 5 day
[2] = tested on: Human immunodeficiency virus 2; experiment: Antiviral activity against HIV-2 ROD infected in MT4 cells assessed as protection against virus induced cytotoxicity and measured after 5 days by MTT spectrophotometric assay; assay type: functional, organism-based; settings: Human immunodeficiency virus 2, ROD, MT4, 120 h
[3] = tested on: Human immunodeficiency virus 1; experiment: Antiviral activity against HIV-1 IIIB infected in MT4 cells assessed as protection against virus induced cytotoxicity incubated for 5 days by MTT assay; assay type: functional, organism-based; settings: Human immunodeficiency virus 1, IIIB, MT4, 120 h
[4] = Selectivity index, ratio of CC50 for human MT4 cells to EC50 for HIV-1 IIIB infected in human MT4 cells; assay type: toxicity, cell-based; settings: read-out: Ratio CC50/EC50
[5] = Selectivity index, ratio of CC50 for human MT4 cells to EC50 for HIV-2 ROD infected in human MT4 cells; assay type: toxicity, cell-based; settings: read-out: Ratio CC50/EC50
[6] = target: T1, Structural capsid protein (Human immunodeficiency virus 1, UniProt Q76129); experiment: Binding affinity to HIV-1 NL4-3 hexameric capsid protein by SPR analysis
T1 sequence (Q76129 whole entry): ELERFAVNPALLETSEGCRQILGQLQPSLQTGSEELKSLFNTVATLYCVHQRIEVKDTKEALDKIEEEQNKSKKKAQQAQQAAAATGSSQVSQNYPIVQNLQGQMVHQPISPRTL
Summary of the method: (§1)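 SPR binding isotherms averaged over 3 replicates, with error bars as SD.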

[7] = target: Structural capsid protein (Human immunodeficiency virus 1) (UniProt Q76129); experiment: Ratio of Kd for HIV-1 NL4-3 monomeric capsid protein to Kd for HIV-1 NL4-3 hexameric capsid protein
Chain of Structural capsid protein (Human immunodeficiency virus 1) (Q76129 as listed by the source): as the sequence (Q76129 whole entry) above

[8] = target: T1, Structural capsid protein; experiment: Binding affinity to HIV-1 NL4-3 monomeric capsid protein by SPR analysis; summary of the method: as §1
[9] = target: Structural capsid protein (Human immunodeficiency virus 1) (UniProt Q76129); experiment: Binding affinity to HIV-1 NL4-3 hexameric capsid protein assessed as Koff by SPR analysis; settings: filed as modulator
[10] = Metabolic stability in human liver assessed as intrinsic clearance at 1 uM preincubated for 10 mins followed by NADPH addition and measured after 60 mins; settings: read-out: CLH

CLint scaled at 1 µM [10] [mL/min/kg]	SMILES	CC50 at 120 h [1] [µM]	EC50 [2] [µM]	EC50 [3] [µM]	selectivity ratio [4]	selectivity ratio [5]	Kd [6] [µM]	Ratio [7]	Kd [8] [µM]	K [9] [s⁻¹]
	COc1ccc(N(C)C(=O)[C@H](Cc2cc(F)cc(F)c2)NC(=O)CN2CCN(C(=O)c3ccc([N+](=O)[O-])cc3)CC2=O)cc1	18	> 18	> 18	< 1	< 1				
	COc1ccc(N(C)C(=O)[C@H](Cc2ccccc2)NC(=O)CN2CCN(C(=O)c3ccccc3[N+](=O)[O-])CC2=O)cc1	180	2.5	22	8.2	72				
	COc1ccc(N(C)C(=O)[C@H](Cc2ccccc2)NC(=O)CN2CCN(C(=O)c3ccccc3C(F)(F)F)CC2=O)cc1	130	2.9	21	6.2	45				
	COc1ccc(N(C)C(=O)[C@H](Cc2ccccc2)NC(=O)CN2CCN(C(=O)c3ccc(Cl)cc3)CC2=O)cc1	9	> 9	> 8.9	< 1	< 1				
	COc1ccc(N(C)C(=O)[C@H](Cc2ccccc2)NC(=O)CN2CCN(C(=O)c3ccc(Br)cc3)CC2=O)cc1	11	> 11	> 11	< 1	< 1				
	COc1ccc(N(C)C(=O)[C@H](Cc2cc(F)cc(F)c2)NC(=O)CN2CCN(C(=O)c3ccc(N)cc3)CC2=O)cc1	> 220	32	18	> 12	> 6.9				
	COc1ccc(N(C)C(=O)[C@H](Cc2cc(F)cc(F)c2)NC(=O)CN2CCN(C(=O)c3ccc(Br)cc3)CC2=O)cc1	19	> 19	> 19	< 1	< 1				
	COc1ccc(N(C)C(=O)[C@H](Cc2cc(F)cc(F)c2)NC(=O)CN2CCN(C(=O)c3ccc(F)cc3)CC2=O)cc1	77	21	20	3.8	3.7				
	COC(=O)c1ccc(C(=O)N2CCN(CC(=O)N[C@@H](Cc3ccccc3)C(=O)N(C)c3ccc(OC)cc3)C(=O)C2)cc1	200	24	> 190	< 1	8.3				
	COc1ccc(N(C)C(=O)[C@H](Cc2cc(F)cc(F)c2)NC(=O)CN2CCN(C(=O)c3ccc(Cl)cc3)CC2=O)cc1	19	> 19	> 19	< 1	< 1				
	COc1ccc(N(C)C(=O)[C@H](Cc2ccccc2)NC(=O)CN2CCN(C(=O)c3ccc(C)cc3)CC2=O)cc1	64	9.2	33	1.9	7				
	COc1ccc(N(C)C(=O)[C@H](Cc2cc(F)cc(F)c2)NC(=O)CN2CCN(C(=O)c3ccc(C)cc3)CC2=O)cc1	74	35	32	2.3	2.1				
	COc1ccc(N(C)C(=O)[C@H](Cc2cc(F)cc(F)c2)NC(=O)CN2CCN(C(=O)c3ccc(C(F)(F)F)cc3)CC2=O)cc1	18	> 18	> 18	< 1	< 1				
	COc1ccc(N(C)C(=O)[C@H](Cc2cc(F)cc(F)c2)NC(=O)CN2CCN(C(=O)c3cccc(N)c3)CC2=O)cc1	> 220	16	23	> 10	> 14				
	COc1ccc(N(C)C(=O)[C@H](Cc2ccccc2)NC(=O)CN2CCN(C(=O)c3ccc(F)cc3)CC2=O)cc1	77	11	> 77	< 1	7				
	COc1ccc(N(C)C(=O)[C@H](Cc2cc(F)cc(F)c2)NC(=O)CN2CCN(C(=O)c3ccccc3N)CC2=O)cc1	160	8.6	18	8.9	19				
	COc1ccc(N(C)C(=O)[C@H](Cc2ccccc2)NC(=O)CN2CCN(C(=O)c3ccccc3)CC2=O)cc1	> 240	3.6	28	> 8.6	> 67				
	COc1ccc(N(C)C(=O)[C@H](Cc2ccccc2)NC(=O)CN2CCN(C(=O)c3ccc(C(F)(F)F)cc3)CC2=O)cc1	42	≥ 41	≥ 37						

CLint scaled at 1 µM [10] [mL/min/kg]	SMILES	CC50 at 120 h [1] [µM]	EC50 [2] [µM]	EC50 [3] [µM]	selectivity ratio [4]	selectivity ratio [5]	Kd [6] [µM]	Ratio [7]	Kd [8] [µM]	K [9] [s⁻¹]
	COc1ccc(N(C)C(=O)[C@H](Cc2cc(F)cc(F)c2)NC(=O)CN2CCN(C(=O)c3cccc(F)c3)CC2=O)cc1	99	13	25	4	7.6				
	COc1ccc(N(C)C(=O)[C@H](Cc2cc(F)cc(F)c2)NC(=O)CN2CCN(C(=O)c3ccccc3F)CC2=O)cc1	140	5.3	22	6.4	26				
	COc1ccc(N(C)C(=O)[C@H](Cc2cc(F)cc(F)c2)NC(=O)CN2CCN(C(=O)c3cccc([N+](=O)[O-])c3)CC2=O)cc1	47	> 47	34	1.4	< 1				
	COc1ccc(N(C)C(=O)[C@H](Cc2cc(F)cc(F)c2)NC(=O)CN2CCN(C(=O)c3cccc(C(F)(F)F)c3)CC2=O)cc1	3.7	> 3.7	> 3.7	< 1	< 1				
	COc1ccc(N(C)C(=O)[C@H](Cc2ccccc2)NC(=O)CN2CCN(C(=O)c3ccc([N+](=O)[O-])cc3)CC2=O)cc1	16	> 16	> 16	< 1	< 1				
	COc1ccc(N(C)C(=O)[C@H](Cc2ccccc2)NC(=O)CN2CCN(C(=O)c3ccccc3F)CC2=O)cc1	140	7.8	24	5.8	18				
	COc1ccc(N(C)C(=O)[C@H](Cc2ccccc2)NC(=O)CN2CCN(C(=O)c3ccccc3N)CC2=O)cc1	160	5.4	23	7	30				
	COc1ccc(N(C)C(=O)[C@H](Cc2ccccc2)NC(=O)CN2CCN(C(=O)c3ccc(N)cc3)CC2=O)cc1	> 230	28	21	> 11	> 8.2				
	COc1ccc(C(=O)N2CCN(CC(=O)N[C@@H](Cc3ccccc3)C(=O)N(C)c3ccc(OC)cc3)C(=O)C2)cc1	110	21	26	4.2	5.2				
	COc1ccc(N(C)C(=O)[C@H](Cc2cc(F)cc(F)c2)NC(=O)CN2CCN(C(=O)c3ccccc3C(F)(F)F)CC2=O)cc1	110	5	12	9.2	22	5.3	2.2	12	0.25
	COc1ccc(N(C)C(=O)[C@H](Cc2ccccc2)NC(=O)CN2CCN(C(=O)c3cccc(C(F)(F)F)c3)CC2=O)cc1	6.7	> 6.7	> 6.7	< 1	< 1				
	COc1ccc(N(C)C(=O)[C@H](Cc2cc(F)cc(F)c2)NC(=O)CN2CCN(C(=O)c3ccccc3)CC2=O)cc1	110	12	25	4.4					
	COc1ccc(N(C)C(=O)[C@H](Cc2ccccc2)NC(=O)CN2CCN(C(=O)c3cccc([N+](=O)[O-])c3)CC2=O)cc1	24	> 24	> 24	< 1	< 1				
	COC(=O)c1ccc(C(=O)N2CCN(CC(=O)N[C@@H](Cc3cc(F)cc(F)c3)C(=O)N(C)c3ccc(OC)cc3)C(=O)C2)cc1	120	26	18	6.7	4.6				
	COc1ccc(N(C)C(=O)[C@H](Cc2ccccc2)NC(=O)CN2CCN(C(=O)c3cccc(N)c3)CC2=O)cc1	> 230	27	≥ 200	≥ 1	> 8.5				
	COc1ccc(N(C)C(=O)[C@H](Cc2ccccc2)NC(=O)CN2CCN(C(=O)c3cccc(F)c3)CC2=O)cc1	> 230	4.6	23	> 10	> 50				
3.3	O=C(O)Cc1ccccc1Nc1c(Cl)cccc1Cl [DICLOFENAC]									
	COc1ccc(C(=O)N2CCN(CC(=O)N[C@@H](Cc3cc(F)cc(F)c3)C(=O)N(C)c3ccc(OC)cc3)C(=O)C2)cc1	96	31	24	4	3.1				
